Source: article PMC8652384 (Experimental and Therapeutic Medicine, 2021)
Where two headings read alike, the source gives them in different places. Residues, ends and D or L forms follow the SMILES beside them. *: point of attachment. Cbz = O=C(OCc1ccccc1)*

Assays:
integrin α4 [1] = target: T1, integrin α4 (Homo sapiens, UniProt P05556+P13612); assay: Western blot analysis of integrin α4 protein; type: cell-based; details: MG132 1 µM; 96 h; LAX7R, LAX53, LAX56, REH
primary ALL = details: cited from earlier work
[2] = cited from earlier work
integrin α4 [3] = target: T1, integrin α4; details: cited from earlier work
HUVECs = assay: Endothelial tube formation assay; type: cell-based, human; details: data not shown
Outline: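 HUVECs (4-6x10^4/well) pre-treated 30 min at 37°C with test compound (0, 5 or 25 µM) or a reference α4 antagonist (0 or 25 µM), then seeded on Matrigel-coated wells for 4-6 h at 37°C, 5% CO2. Three fields per well imaged by phase contrast (x100); nodes, segments, meshes and total area quantified by image analysis.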

VLA-4 = VLA-4 (Homo sapiens, UniProt P05556+P13612); assay: VLA-4 conformation activation assay; type: binding; details: LAX7R and TXL3 cells; without 5 mM Mn2+
Outline: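 LAX7R or TXL3 cells, 1x10^6/ml in HEPES buffer pH 7.4 with 0.1% HSA, Ca2+ and Mg2+, incubated 30 min at 37°C with test compound (0-100 µM) or human VCAM-1 ([…]), 10% PE-HUTS-21, ±5 mM Mn2+. DAPI added during final 5 min. PE MFI read on viable cells by flow cytometry; isotype control gave nonspecific binding. Occupancy curves fitted by variable-slope sigmoidal model.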

Q: With CC(C)C[C@@H](C=O)NC(=O)[C@H](CC(C)C)NC(=O)[C@H](CC(C)C)NC(=O)OCc1ccccc1 [MG132] (Cbz-Leu-Leu-Leu-aldehyde) as the compound, how does the “restoration of α4 decreased by AVA4746 (25 µM)” value (integrin α4 [1]) read?
A: partially restored by MG132 in all cases apart from LAX56

Q: With CCCC[C@H](NC(=O)N[C@@H](CC(=O)O)c1ccc2c(c1)OCO2)C(=O)N(Cc1cccs1)Cc1cccs1 [TBC3486] as the compound, how does the “survival of mice with primary ALL” value (primary ALL) read?
A: prolonged the survival of the mice

Q: For natalizumab [NZM], which progressive multifocal leukoencephalopathy ([2]; patients treated with NZM) is on record?
A: progressive multifocal leukoencephalopathy can arise

Q: What about the “patients with antibodies against natalizumab” value ([2]; patients with Crohn's disease) of the same compound?
A: 7%

Q: What about the “patients with antibodies against natalizumab” value ([2]; patients with MS) of the same compound?
A: 11%

Q: And the “de-adhesion of B-ALL cells from VCAM-1” value (integrin α4 [3])?
A: can cause the de-adhesion of B-ALL cells from VCAM-1

Q: What about the angiogenesis inhibition (HUVECs) of the same compound?
A: no statistical differences

Q: With “vascular cell adhesion molecule-1 [VCAM-1]” as the compound, how does the “conformation changes corresponding to VLA-4 activation” value (VLA-4) read?
A: little conformation changes
